How the values were obtained:
[1] = molecular target: T1, Tissue alpha-L-fucosidase (Homo sapiens, UniProt P04066); experiment: Inhibition of human placenta alpha fucosidase at pH 6.8
T1 sequence (P04066 whole entry): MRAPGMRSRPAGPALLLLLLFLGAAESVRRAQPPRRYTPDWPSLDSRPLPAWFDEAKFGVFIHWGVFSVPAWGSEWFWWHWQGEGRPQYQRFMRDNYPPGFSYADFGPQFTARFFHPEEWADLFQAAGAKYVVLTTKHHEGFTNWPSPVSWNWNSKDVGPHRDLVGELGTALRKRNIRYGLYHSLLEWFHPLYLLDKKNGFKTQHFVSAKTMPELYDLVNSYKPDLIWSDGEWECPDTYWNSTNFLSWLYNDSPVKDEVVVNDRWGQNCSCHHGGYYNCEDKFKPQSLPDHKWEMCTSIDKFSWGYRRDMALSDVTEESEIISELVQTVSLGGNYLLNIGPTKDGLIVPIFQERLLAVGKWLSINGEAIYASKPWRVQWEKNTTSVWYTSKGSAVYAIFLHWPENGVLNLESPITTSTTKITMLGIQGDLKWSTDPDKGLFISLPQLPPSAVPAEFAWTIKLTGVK
Outline: (§1)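 Nitrophenyl glycoside substrate hydrolysis in 0.1 M sodium phosphate, pH 6.8, 25 °C. Seven cuvettes hold a fixed inhibitor concentration and seven hold none, each across varying substrate levels. The reaction is started with diluted enzyme, and 4- or 2-nitrophenol release is followed at 400 nm for 2 min. Ki = [I]/(KM′/KM − 1) from KM with and without inhibitor.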

Alpha-galactosidase = Alpha-galactosidase (Coffea arabica, UniProt Q5DUH8); experiment: Inhibition of green coffee beans alpha galactosidase at pH 6.8; outline: as §1
Chain of Alpha-galactosidase (Q5DUH8 whole entry): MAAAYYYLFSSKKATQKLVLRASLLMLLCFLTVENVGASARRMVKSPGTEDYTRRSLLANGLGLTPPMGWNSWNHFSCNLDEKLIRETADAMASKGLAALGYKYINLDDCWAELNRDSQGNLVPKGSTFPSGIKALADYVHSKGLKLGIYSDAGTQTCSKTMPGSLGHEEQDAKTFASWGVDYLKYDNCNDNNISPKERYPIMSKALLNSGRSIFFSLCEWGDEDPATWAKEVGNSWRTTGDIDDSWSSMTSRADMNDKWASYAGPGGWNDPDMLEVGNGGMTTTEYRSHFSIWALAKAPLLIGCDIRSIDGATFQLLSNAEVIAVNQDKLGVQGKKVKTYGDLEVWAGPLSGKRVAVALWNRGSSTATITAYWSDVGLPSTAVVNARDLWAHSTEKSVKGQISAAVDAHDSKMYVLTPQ

[2] = Inhibition of yeast alpha glucosidase at pH 6.8; design: species or system Saccharomyces cerevisiae; outline: as §1
[3] = molecular target: T2, Tissue alpha-L-fucosidase (Bos taurus, UniProt Q2KIM0); experiment: Inhibition of bovine kidney alpha fucosidase at pH 6.8; outline: as §1
T2 sequence (Q2KIM0 whole entry): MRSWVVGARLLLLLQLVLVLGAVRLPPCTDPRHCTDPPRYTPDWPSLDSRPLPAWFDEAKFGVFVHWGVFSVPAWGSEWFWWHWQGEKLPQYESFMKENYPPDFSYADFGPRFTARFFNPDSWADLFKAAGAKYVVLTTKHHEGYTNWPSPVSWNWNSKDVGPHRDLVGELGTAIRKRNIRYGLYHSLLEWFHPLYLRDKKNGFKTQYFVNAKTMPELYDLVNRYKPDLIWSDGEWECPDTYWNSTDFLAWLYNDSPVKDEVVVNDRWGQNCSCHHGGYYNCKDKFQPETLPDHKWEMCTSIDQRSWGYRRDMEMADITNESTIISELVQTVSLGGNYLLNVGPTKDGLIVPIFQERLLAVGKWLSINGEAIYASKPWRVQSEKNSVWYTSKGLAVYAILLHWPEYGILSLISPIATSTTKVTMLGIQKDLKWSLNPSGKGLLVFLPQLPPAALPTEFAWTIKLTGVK

[4] = Dissociation constant, pKa of the compound; format: physicochemical

SMILES	Ki [1]	Ki (Alpha-galactosidase)	Ki [2]	Ki [3]	pKa [4]
C[C@@H]1NC[C@@H](O)[C@H](O)C1(F)F	250 µM	> 1000 µM	> 1000 µM	570 µM	–
OC[C@H]1NC[C@@H](O)[C@@H](O)C1(F)F	–	–	–	–	5.3
C[C@H]1NC[C@H](O)[C@@H](O)C1(F)F	> 1000 µM	> 1000 µM	> 1000 µM	> 1000 µM	–

From ChEMBL document CHEMBL1147677, “Synthesis and biological evaluation of glycosidase inhibitors: gem-difluoromethylenated nojirimycin analogues” (J Med Chem, 2006)
